Laboratory results published in ChEMBL document CHEMBL1154734, “Small-sized human immunodeficiency virus type-1 protease inhibitors containing allophenylnorstatine to explore the S2' pocket” (J Med Chem, 2009).
Converted amounts (≈) assume the structure as drawn.

What was measured:
[1] = molecular target: Protease (Human immunodeficiency virus 1) (UniProt Q9YQ12); test: Inhibition of HIV1 recombinant protease at 50 nM after 15 mins by fluorescence assay
Procedure, shortened: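 Recombinant HIV-1 protease was assayed in MES–NaOH pH 5.5 with DTT, EDTA and NaCl, with inhibitor at 50 nM final (500 nM DMSO stock). The substrate was H-Lys-Ala-Arg-Val-Tyr-Phe(p-NO2)-Glu-Ala-Nle-NH2, and the reaction ran 15 min at 37 °C. It was stopped with 1 N HCl. The N-terminal fragment was quantified by RP-HPLC with fluorescence at ex 275/em 305 nm.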

[2] = tested on: Human immunodeficiency virus 1; test: Antiviral activity against HIV1 3B infected in human MT4 cells assessed as inhibition of virus-induced cytopathic effect after 5 days by MTT assay; assay type: functional, organism-based; conditions: Human immunodeficiency virus 1, 3B, MT4, 120 h
Procedure, shortened: (§1)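 HIV-1 (IIIB or pNL4-3) inoculated into MT-4 cells. Cultures were treated with an equal volume of a 1% DMSO solution of compound at several concentrations plus 10% fetal bovine serum, then incubated 5 days at 37 °C in CO2, in triplicate. After MTT, optical density gave the percent cytopathic effect reduction. EC50 was fitted to a median-effect equation.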

[3] = tested on: Human immunodeficiency virus 1; test: Antiviral activity against HIV1 3B infected in human MT4 cells assessed as inhibition of virus-induced cytopathic effect after 5 days by MTT assay in absence of human serum; assay type: functional, organism-based; conditions: Human immunodeficiency virus 1, 3B, MT4, 120 h; procedure, shortened: as §1
[4] = tested on: Human immunodeficiency virus 1; test: Ratio of EC50 for HIV1 3B infected in human MT4 cells in presence of 50% human serum to EC50 for HIV1 3B infected in human MT4 cells in absence of human serum; assay type: functional
[5] = tested on: Human immunodeficiency virus 1; test: Fold resistance, ratio of EC50 for indinavir-resistant HIV1 harboring L10R/M46I/L63P/V82T/I84V mutant protease infected in human MT4 cells to EC50 for HIV1 pNL4-3 infected in human MT4 cells; assay type: functional
Procedure, shortened: (§2)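 MT-4 cells inoculated with HIV-1 wild-type pNL4-3 or indinavir-resistant IND-R, then given an equal volume of compound in 1% DMSO at several concentrations with 10% fetal bovine serum. Incubated 5 days at 37 °C in CO2, in triplicate. MTT read-out by optical density gave percent cytopathic-effect reduction; EC50 was fitted to a median-effect equation.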

[6] = tested on: Human immunodeficiency virus 1; test: Antiviral activity against indinavir-resistant HIV1 harboring L10R/M46I/L63P/V82T/I84V mutant protease infected in human MT4 cells assessed as inhibition of virus-induced cytopathic effect after 5 days by MTT assay; assay type: functional, organism-based; conditions: Human immunodeficiency virus 1, MT4, 120 h; procedure, shortened: as §2
[7] = Aqueous solubility in 0.1% TFA after 30 mins by RP-HPLC analysis; assay type: physicochemical; conditions: 0.1% TFA in water
[8] = tested on: Human immunodeficiency virus 1; test: Antiviral activity against HIV1 pNL4-3 infected in human MT4 cells assessed as inhibition of virus-induced cytopathic effect after 5 days by MTT assay; assay type: functional, organism-based; conditions: Human immunodeficiency virus 1, pNL4-3, MT4, 120 h; procedure, shortened: as §1
[9] = tested on: Human immunodeficiency virus 1; test: Antiviral activity against HIV1 3B infected in human MT4 cells assessed as inhibition of virus-induced cytopathic effect after 5 days by MTT assay in presence of 50% human serum; assay type: functional, organism-based; conditions: Human immunodeficiency virus 1, 3B, MT4, 120 h
Procedure, shortened: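 MT-4 cells were infected with wild-type HIV-1 (IIIB or pNL4-3) in the presence of 50% human serum. Compound was added at several concentrations from a 1% DMSO solution, and cells were incubated 5 days at 37 °C in triplicate. Cytopathic effect reduction was read by MTT optical density, and EC50 was derived from a median-effect equation fit.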

[10] = molecular target: Protease (Human immunodeficiency virus 1) (UniProt Q9YQ12); test: Inhibition of HIV1 recombinant protease at 1 nM after 3 hrs by fluorescence assay

Chain of Protease (Human immunodeficiency virus 1) (Q9YQ12 as listed by the source): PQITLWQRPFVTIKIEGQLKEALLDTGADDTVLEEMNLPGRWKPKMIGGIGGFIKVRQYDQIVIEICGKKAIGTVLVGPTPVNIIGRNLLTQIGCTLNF

| Structure (SMILES) | inhibition [1] [%] | EC50 [2] [nM] | EC50 [3] [nM] | Ratio EC50 [4] | Ratio EC50 [5] | EC50 [6] [nM] | solubility at 0.5 h [7] [µg/mL] | EC50 [8] [nM] | EC50 [9] [nM] | inhibition [10] [%] |
| --- | --- | --- | --- | --- | --- | --- | --- | --- | --- | --- |
| CCNC(=O)[C@H]1N(C(=O)[C@@H](O)[C@H](Cc2ccccc2)NC(=O)c2cccc(O)c2C)CSC1(C)C | 64 | 182 | – | – | – | – | – | – | – | – |
| Cc1cc(N)cc(C)c1OCC(=O)N[C@@H](Cc1ccccc1)[C@H](O)C(=O)N1CSC(C)(C)[C@H]1C(=O)NC1CCCC1 | 90 | – | 373 | 5 | 4.9 | 3010 | 7480 (≈ 12.8 mM) | 620 | 1900 | – |
| Cc1c(O)cccc1C(=O)N[C@@H](Cc1ccccc1)[C@H](O)C(=O)N1CSC(C)(C)[C@H]1C(=O)NC1CCCCCC1 | 76 | 332 | – | – | – | – | – | – | – | – |
| Cc1cc(N)cc(C)c1OCC(=O)N[C@@H](Cc1ccccc1)[C@H](O)C(=O)N1CSC(C)(C)[C@H]1C(=O)NC/C=C\CO | 91 | – | 184 | 2.3 | – | – | 9320 (≈ 15.9 mM) | – | 433 | – |
| Cc1c(O)cccc1C(=O)N[C@@H](Cc1ccccc1)[C@H](O)C(=O)N1CSC(C)(C)[C@H]1C(=O)N[C@@H]1c2ccccc2C[C@@H]1O | 66 | 550 | – | – | – | – | – | – | – | – |
| Cc1c(O)cccc1CNC(=O)[C@H]1N(C(=O)[C@@H](O)[C@H](Cc2ccccc2)NC(=O)c2cccc(O)c2C)CSC1(C)C | 95 | 120 | – | – | 1 | 155 | – | 162 | – | 41 |
| Cc1c(O)cccc1C(=O)N[C@@H](Cc1ccccc1)[C@H](O)C(=O)N1CSC(C)(C)[C@H]1C(=O)N[C@H]1CCc2ccccc21 | 97 | 73 | – | – | – | – | – | – | – | – |
| Cc1c(O)cccc1C(=O)N[C@@H](Cc1ccccc1)[C@H](O)C(=O)N1CSC(C)(C)[C@H]1C(=O)NCc1c(Cl)cccc1Cl | 98 | 39 | – | – | – | – | – | – | – | 66 |
| Cc1ccccc1CNC(=O)[C@H]1N(C(=O)[C@@H](O)[C@H](Cc2ccccc2)NC(=O)COc2c(C)cc(N(C)C)cc2C)CSC1(C)C | 85 | – | 758 | 5.1 | – | – | 3830 (≈ 5.92 mM) | – | 3900 | – |
| Cc1c(O)cccc1C(=O)N[C@@H](Cc1ccccc1)[C@H](O)C(=O)N1CSC(C)(C)[C@H]1C(=O)N[C@H](C)c1ccccc1 | 52 | 617 | – | – | – | – | – | – | – | – |
| Cc1c(O)cccc1C(=O)N[C@@H](Cc1ccccc1)[C@H](O)C(=O)N1CSC(C)(C)[C@H]1C(=O)NC1CCCC1 | 94 | 125 | – | – | 7.6 | 2200 | – | 290 | – | – |
| C=CCNC(=O)[C@H]1N(C(=O)[C@@H](O)[C@H](Cc2ccccc2)NC(=O)COc2c(C)cc(N)cc2C)CSC1(C)C | 91 | – | 66 | 4.3 | 8.7 | 470 | 12800 (≈ 23.1 mM) | 54 | 284 | – |
| Cc1c(F)cccc1CNC(=O)[C@H]1N(C(=O)[C@@H](O)[C@H](Cc2ccccc2)NC(=O)c2cccc(O)c2C)CSC1(C)C | 97 | 56 | – | – | – | – | – | – | – | 53 |
| Cc1cccc(C)c1OCC(=O)N[C@@H](Cc1ccccc1)[C@H](O)C(=O)N1CSC(C)(C)[C@H]1C(=O)NC(C)(C)C | 91 | – | 1290 | – | – | – | – | – | 4500 | – |
| C=CCNC(=O)[C@H]1N(C(=O)[C@@H](O)[C@H](Cc2ccccc2)NC(=O)c2cccc(O)c2C)CSC1(C)C | 93 | 123 | – | – | 1.2 | 173 | – | 141 | – | – |
| CNc1cc(C)c(OCC(=O)N[C@@H](Cc2ccccc2)[C@H](O)C(=O)N2CSC(C)(C)[C@H]2C(=O)NCc2ccccc2C)c(C)c1 | 85 | – | 191 | 2.9 | – | – | 2990 (≈ 4.72 mM) | – | 560 | – |
| Cc1cc(N)cc(C)c1OCC(=O)N[C@@H](Cc1ccccc1)[C@H](O)C(=O)N1CSC(C)(C)[C@H]1C(=O)NCc1c(Cl)cccc1Cl | 95 | – | 158 | 4.1 | – | – | 1180 (≈ 1.75 mM) | – | 648 | – |

| Structure (SMILES) | inhibition [1] [%] | EC50 [2] [nM] | EC50 [3] [nM] | Ratio EC50 [4] | Ratio EC50 [5] | EC50 [6] [nM] | solubility at 0.5 h [7] [µg/mL] | EC50 [8] [nM] | EC50 [9] [nM] | inhibition [10] [%] |
| --- | --- | --- | --- | --- | --- | --- | --- | --- | --- | --- |
| Cc1cc(N)cc(C)c1OCC(=O)N[C@@H](Cc1ccccc1)[C@H](O)C(=O)N1CSC(C)(C)[C@H]1C(=O)N[C@H]1CCc2ccccc21 | 97 | – | 32 | 7.5 | 8.7 | 416 | 1710 (≈ 2.71 mM) | 48 | 241 | – |
| Cc1cccc(Cl)c1CNC(=O)[C@H]1N(C(=O)[C@@H](O)[C@H](Cc2ccccc2)NC(=O)c2cccc(O)c2C)CSC1(C)C | 99 | 32 | – | – | – | – | – | – | – | 77 |
| Cc1c(O)cccc1C(=O)N[C@@H](Cc1ccccc1)[C@H](O)C(=O)N1CSC(C)(C)[C@H]1C(=O)N[C@@H]1CCc2ccccc21 | 91 | 353 | – | – | – | – | – | – | – | – |
| Cc1cc(N)cc(C)c1OCC(=O)N[C@@H](Cc1ccccc1)[C@H](O)C(=O)N1CSC(C)(C)[C@H]1C(=O)N[C@H]1c2ccccc2C[C@H]1O | – | – | 357 | 4.2 | 3.2 | 1420 | 3740 (≈ 5.78 mM) | 450 | 1500 | – |
| CCCNC(=O)[C@H]1N(C(=O)[C@@H](O)[C@H](Cc2ccccc2)NC(=O)c2cccc(O)c2C)CSC1(C)C | 88 | 91 | – | – | – | – | – | – | – | – |
| Cc1c(O)cccc1C(=O)N[C@@H](Cc1ccccc1)[C@H](O)C(=O)N1CSC(C)(C)[C@H]1C(=O)NCc1c(F)cccc1F | 91 | 51 | – | – | – | – | – | – | – | 24 |
| Cc1c(O)cccc1C(=O)N[C@@H](Cc1ccccc1)[C@H](O)C(=O)N1CSC(C)(C)[C@H]1C(=O)N[C@H]1c2ccccc2C[C@H]1O | 92 | 100 | – | – | – | – | – | – | – | – |
| Cc1cccc(C)c1CNC(=O)[C@H]1N(C(=O)[C@@H](O)[C@H](Cc2ccccc2)NC(=O)COc2c(C)cc(N)cc2C)CSC1(C)C | 99 | – | 41 | 3.6 | 3.4 | 409 | 1250 (≈ 1.98 mM) | 122 | 150 | – |
| Cc1cc(N)cc(C)c1OCC(=O)N[C@@H](Cc1ccccc1)[C@H](O)C(=O)N1CSC(C)(C)[C@H]1C(=O)NC(C)(C)C | 92 | – | 132 | 4.5 | 7.3 | 2030 | 6020 (≈ 10.5 mM) | 280 | 601 | – |
| Cc1c(O)cccc1C(=O)N[C@@H](Cc1ccccc1)[C@H](O)C(=O)N1CSC(C)(C)[C@H]1C(=O)N[C@@H](C)c1ccccc1 | 95 | 79 | – | – | – | – | – | – | – | 31 |
| Cc1c(O)cccc1C(=O)N[C@@H](Cc1ccccc1)[C@H](O)C(=O)N1CSC(C)(C)[C@H]1C(=O)NC1CCC1 | 65 | 119 | – | – | – | – | – | – | – | – |
| Cc1cccc(C)c1OCC(=O)N[C@@H](Cc1ccccc1)[C@@H](O)C[C@H](Cc1ccccc1)NC(=O)[C@H](C(C)C)N1CCCNC1=O [LOPINAVIR] | – | 30 | – | – | 24 | 385 | – | 16 | – | – |
| Cc1ccccc1CNC(=O)[C@H]1N(C(=O)[C@@H](O)[C@H](Cc2ccccc2)NC(=O)COc2c(C)cc(N)cc2C)CSC1(C)C | 98 | – | 83 | 3 | 5.5 | 568 | 2640 (≈ 4.27 mM) | 103 | 249 | – |
| C#CCNC(=O)[C@H]1N(C(=O)[C@@H](O)[C@H](Cc2ccccc2)NC(=O)c2cccc(O)c2C)CSC1(C)C | 90 | 110 | – | – | 3.5 | 1930 | – | 558 | – | – |
| Cc1c(O)cccc1C(=O)N[C@@H](Cc1ccccc1)[C@H](O)C(=O)N1CSC(C)(C)[C@H]1C(=O)NC/C=C\CO | 94 | 1200 | – | – | – | – | – | – | – | – |
| Cc1c(O)cccc1C(=O)N[C@@H](Cc1ccccc1)[C@H](O)C(=O)N1CSC(C)(C)[C@H]1C(=O)NC1CCCCC1 | 86 | 207 | – | – | 7.2 | 1730 | – | 240 | – | – |
